Calls of active or inactive are those of the source. The calls are words filed in the database; no cut-off is given here.

The subject of one test is THLE-2. Briefly: Antiproliferative activity against human THLE2 cells after 72 hrs by CelTiter-Glo assay. In kind it is cell-based. Conditions: THLE-2, 72 h.
Test [1] has as its system KOPN-8. The experiment in a line: Induction of apoptosis in human KOPN8 cells assessed as early apoptotic cells at 10 uM after 24 hrs by Annexin V-FITC/propidium iodide staining-based flow cytometry (reference value: 0.1%). It is filed as functional. Put shortly:
(§1)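 KOPN-8 cells treated 24 h alongside a DMSO vehicle and a staurosporine (2.0 µM) positive control. Apoptosis was scored by FITC Annexin V / propidium iodide flow cytometry with quadrant gating (early, late apoptotic). DNA content was measured by PI staining to give the percentage of cells in G0/G1, S and G2/M. Groups were compared by t-test; error bars are SD.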
(A flow cytometer gives signals particle by particle.)

For test [2], the system named is SUP-B15. The experiment in a line: Induction of apoptosis in human SUP-B15 cells assessed as viable cells at 10 uM after 24 hrs by Annexin V-FITC/propidium iodide staining-based flow cytometry (reference value: 82.8%). It is filed as functional. As to conditions: SUP-B15, 24 h, read-out: Activity.
Test [3] deals with SUP-B15. The experiment in a line: Induction of apoptosis in human SUP-B15 cells assessed as necrotic cells at 10 uM after 24 hrs by Annexin V-FITC/propidium iodide staining-based flow cytometry (reference value: 9.2%). It is filed as functional.
For test [4], the system named is KOPN-8. The experiment in a line: Cell cycle arrest in human KOPN8 cells assessed as accumulation at G0/G1 phase at 10 uM after 24 hrs by propidium iodide staining-based flow cytometry (reference value: 24.77%). It is filed as functional. Put shortly:
as §1

A further test deals with MCF7. The experiment in a line: Induction of oxidative stress in human MCF7 cells transfected with mRuby-Mito-7 with fugene assessed as increase in intracellular total ROS levels at 50 uM measured after 1 hr by fluorimetric analysis. In kind it is functional, cell-based. Put shortly:
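MCF-7 cells carried an mRuby-Cox8A mitochondrial label. They were exposed to 50 of compound, alone or together with 50 of N-acetylcysteine, for 1 h. Cells were then stained with CellROX green (ex/em 485/520 nm) plus Hoechst 33342 nuclear stain. Total and mitochondrial ROS fluorescence was imaged in live cells and quantified relative to control.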

The test system of test [5] is KOPN-8. Briefly: Induction of apoptosis in human KOPN8 cells assessed as effect on Mcl-1 level at 30 uM pre-treated with NAC for 1 hr and measured after 3 hrs by Western blot analysis relative to control. It is filed as functional. Put shortly: (§2)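 KOPN-8 cells were exposed to compound for 3 h and 24 h, with or without N-acetylcysteine added to a parallel set as antioxidant. Lysates were analysed by Western blot for cleaved PARP, Mcl-1, Ser-2-phosphorylated RNAPII CTD, cMyc, total Rb and pRb. Signals were compared against controls for dose-dependent change.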

Test [6] concerns KOPN-8. The experiment in a line: Effect on c-Myc expression in human KOPN8 cells at 30 uM pre-treated with NAC for 1 hr and measured after 24 hrs by Western blot analysis relative to control. It is filed as functional. In general terms: In western blotting, separated proteins are transferred to a membrane and probed.
The subject of test [7] is KOPN-8. The experiment in a line: Effect on c-Myc expression in human KOPN8 cells at 100 uM after 3 hrs by Western blot analysis relative to control. It is filed as functional. Put shortly:
(§3)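 KOPN-8 cells were treated at 10–100 µM final, with or without N-acetylcysteine co-addition, for 3 h and 24 h. Lysates were analysed by Western blot for PARP cleavage, Mcl-1, phospho-Ser2 RNAPII CTD, c-Myc, total Rb and pRb. Levels are relative to the vehicle control.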

Test [8] deals with KOPN-8. Briefly: Effect on c-Myc expression in human KOPN8 cells at 100 uM pre-treated with NAC for 1 hr and measured after 3 hrs by Western blot analysis relative to control. In kind it is functional.
In test [9] the test system is KOPN-8. The experiment in a line: Effect on c-Myc expression in human KOPN8 cells at 10 uM after 24 hrs by Western blot analysis relative to control. In kind it is functional. Put shortly:
as §3

For test [10], the system named is KOPN-8. The experiment in a line: Effect on c-Myc expression in human KOPN8 cells at 30 uM after 24 hrs by Western blot analysis relative to control. It is filed as functional. Put shortly: as §3
The target of test [11] is T1, Retinoblastoma-associated protein (Homo sapiens) (UniProt P06400).
T1 sequence (whole entry): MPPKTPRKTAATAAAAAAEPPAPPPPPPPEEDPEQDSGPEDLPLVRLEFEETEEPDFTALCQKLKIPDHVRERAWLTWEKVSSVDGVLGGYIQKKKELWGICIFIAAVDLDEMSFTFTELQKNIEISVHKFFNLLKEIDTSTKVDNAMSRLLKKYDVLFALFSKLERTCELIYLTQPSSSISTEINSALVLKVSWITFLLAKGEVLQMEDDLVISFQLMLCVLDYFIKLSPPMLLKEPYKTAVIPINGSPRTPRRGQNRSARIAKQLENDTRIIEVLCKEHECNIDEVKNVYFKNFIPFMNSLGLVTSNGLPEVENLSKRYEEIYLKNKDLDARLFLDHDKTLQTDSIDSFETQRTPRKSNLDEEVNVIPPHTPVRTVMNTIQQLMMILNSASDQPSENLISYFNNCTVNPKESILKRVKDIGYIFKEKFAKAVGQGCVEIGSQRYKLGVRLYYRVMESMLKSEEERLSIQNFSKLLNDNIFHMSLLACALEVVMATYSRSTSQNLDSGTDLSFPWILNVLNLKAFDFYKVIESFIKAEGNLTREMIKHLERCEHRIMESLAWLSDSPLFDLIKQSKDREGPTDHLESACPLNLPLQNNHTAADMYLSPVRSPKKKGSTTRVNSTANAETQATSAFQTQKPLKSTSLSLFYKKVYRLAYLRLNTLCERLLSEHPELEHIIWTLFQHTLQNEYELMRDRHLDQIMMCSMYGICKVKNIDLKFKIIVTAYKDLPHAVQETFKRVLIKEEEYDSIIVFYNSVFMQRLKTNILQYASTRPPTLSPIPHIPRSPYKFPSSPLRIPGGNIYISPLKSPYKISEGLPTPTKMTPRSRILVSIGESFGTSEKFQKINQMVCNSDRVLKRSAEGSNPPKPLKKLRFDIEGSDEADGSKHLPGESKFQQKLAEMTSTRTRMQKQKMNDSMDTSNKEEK
Briefly: Inhibition of Rb phosphorylation in human KOPN8 cells assessed as ratio of phosphorylated Rb to total Rb levels at 100 uM after 3 hrs by Western blot analysis relative to control. In kind it is cell-based. The method in brief:
(§4)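 KOPN-8 pre-B ALL cells were treated for 3 h and 24 h, with or without N-acetyl cysteine added to a parallel set of cells as an antioxidant/ROS quencher. Lysates were analysed by Western blot for phosphorylated Rb and total Rb. The same blots also probed PARP cleavage, Mcl-1, Ser-2-phosphorylated RNAPII CTD and cMyc.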

The target in test [12] is T1, Retinoblastoma-associated protein (Homo sapiens). Briefly: Inhibition of Rb phosphorylation in human KOPN8 cells assessed as ratio of phosphorylated Rb to total Rb levels at 30 uM after 24 hrs by Western blot analysis relative to control. It is filed as cell-based. Put shortly:
as §4

The test system of a further test is MDA-MB-231. Briefly: Cell cycle arrest in human MDA-MB-231 cells assessed as accumulation at G2/M phase at 5 uM after 24 hrs by propidium iodide staining-based flow cytometry (reference value: 9.38%). In kind it is functional.
Test [13] deals with KOPN-8. The experiment in a line: Induction of apoptosis in human KOPN8 cells assessed as upregulation of cleaved PARP level at 0.5 uM pre-treated with NAC for 1 hr and measured after 24 hrs by Western blot analysis. In kind it is functional, cell-based. The method in brief: as §2
For another test, the species on record is Homo sapiens. The experiment in a line: Inhibition of RNA polymerase 2 C-terminal domain phosphorylation at Ser2 residue in human KOPN8 cells at 0.5 uM after 24 hrs by Western blot analysis. In kind it is cell-based. The method in brief:
as §2

`COc1ccc(-c2c(I)c(=O)c3c(OC)cc(OC)cc3n2S(=O)(=O)c2ccc(OC)cc2)cc1` registered a concentration for a half-maximal effect (EC50) in the test on THLE-2 of 57 µM. Besides, the results for the Activity with KOPN-8 [1], in the test on SUP-B15 [3] and in the test with KOPN-8 [4] were 0.2%, 15.7% and 47.22%, respectively. Further, the viability at 10 µM with SUP-B15 [2] was 70.5%. Further, in the test with MCF7, the result was Active. The “fold change (FC)” value in the test on KOPN-8 [5] is on record as 0.8; in the test on KOPN-8 [6], 1; with KOPN-8 [7] it was 0.2; with KOPN-8 [8] it was 0.5; in the test with KOPN-8 [9], 1.3; in the test on KOPN-8 [10], 0.9. Also, the fold change (FC) in [11] and in [12] was 1 each time.

With `CN(C)C(=O)c1cc2cnc(Nc3ccc(N4CCNCC4)cn3)nc2n1C1CCCC1` [RIBOCICLIB], the Activity in the test on MDA-MB-231 stood at 4.51%. Also, the outcome in the test on KOPN-8 [13] was Active. Further, the fold change (FC) in the test listed under Homo sapiens is 2.3.

As a reminder, the EC50 is the concentration that produces a half-maximal response. Low readings indicate higher potency in that assay, high ones lower potency in that assay.

(Values after ChEMBL document CHEMBL4196009, “Novel vitexin-inspired scaffold against leukemia” (Eur J Med Chem, 2018).)
